Data from ChEMBL document CHEMBL3286210, “Discovery of 3-aryl-3-ethoxypropanoic acids as orally active GPR40 agonists” (Bioorg Med Chem Lett, 2014).
Active and inactive are the calls of the source. The calls are words filed in the database; no cut-off is given here.

Legend:
[1] = molecular target: Free fatty acid receptor 1 (Rattus norvegicus, UniProt Q8K3T4); assay: Agonist activity at rat GPR40 expressed in CHO cells by calcium flux assay; format: functional, cell-based
How it was run: (§1)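 Intracellular calcium flux read in CHO cells transfected with GPR40; values are means of two or three independent experiments.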

[2] = molecular target: Free fatty acid receptor 1 (Homo sapiens, UniProt O14842); assay: Agonist activity at human GPR40 expressed in CHO cells by calcium flux assay; format: functional, cell-based; how it was run: as §1
[3] = AUC in diabetic Zucker fatty rat model measured during OGTT at 1 mg/kg, po administered 30 mins prior to glucose challenge; format: ADME, organism-based; set-up: dose 1 mg/kg, route oral; conditions: in vivo
How it was run: (§2)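 9-week-old Zucker fatty rats were fasted overnight and given vehicle or compound orally 30 min before an oral glucose tolerance test with a 2 g/kg glucose challenge. Blood was sampled during the OGTT, and plasma exposure was reported as Cmax (µg/ml) and AUC (µg h/ml).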

[4] = Cmax in diabetic Zucker fatty rat model measured during OGTT at 1 mg/kg, po administered 30 mins prior to glucose challenge; format: ADME, organism-based; set-up: dose 1 mg/kg, route oral; conditions: in vivo
How it was run: (§3)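 Plasma exposure (Cmax, AUC) measured during OGTT in overnight-fasted Zucker fatty rats dosed orally 30 min before a 2 g/kg glucose challenge.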

[5] = Lipophilicity, log D of the compound at pH 7.4; format: physicochemical; conditions: buffer
[6] = Clearance in F344 rat at 2 mg/kg, iv; format: ADME, organism-based; set-up: dose 2 mg/kg, route intravenous; conditions: in vivo
How it was run: (§4)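 F344 rats, single iv dose of 2 mg/kg, plasma pharmacokinetic parameters determined.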

Rattus norvegicus [7] = assay: Antidiabetic activity in po dosed diabetic Zucker fatty rat model assessed as reduction of blood glucose level administered 30 mins prior to glucose challenge by oral glucose tolerance test; format: functional, organism-based
How it was run: (§5)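 Nine-week-old Zucker fatty rats fasted overnight; vehicle or compound given orally (1–10 mg/kg) 30 min before oral glucose load of 2 g/kg; blood sampled for plasma glucose and insulin; mean ± S.E., n = 6.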

[8] = AUC in diabetic Zucker fatty rat model measured during OGTT at 10 mg/kg, po administered 30 mins prior to glucose challenge; format: ADME, organism-based; set-up: dose 10 mg/kg, route oral; conditions: in vivo; how it was run: as §2
[9] = Cmax in diabetic Zucker fatty rat model measured during OGTT at 10 mg/kg, po administered 30 mins prior to glucose challenge; format: ADME, organism-based; set-up: dose 10 mg/kg, route oral; conditions: in vivo; how it was run: as §3
[10] = Oral bioavailability in F344 rat at 3 mg/kg; format: ADME, organism-based; conditions: in vivo
How it was run: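 F344 rats. Bioavailability from an iv dose of 2 mg/kg paired with an oral dose of 3 mg/kg.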

MIN6 = assay: Insulinotropic effect in mouse MIN6 cells in presence of 25 mM glucose; format: functional, cell-based
How it was run: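 MIN6 mouse insulinoma cells exposed to compound from 0.001 to 10 µM with 25 mM glucose; insulin secreted into medium measured; mean ± S.E. of 4 wells.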

[11] = AUC in diabetic Zucker fatty rat model measured during OGTT at 3 mg/kg, po administered 30 mins prior to glucose challenge; format: ADME, organism-based; set-up: dose 3 mg/kg, route oral; conditions: in vivo; how it was run: as §2
[12] = Volume of distribution at steady state in F344 rat at 2 mg/kg, iv; format: ADME, organism-based; set-up: dose 2 mg/kg, route intravenous; conditions: in vivo, read-out: Vdss; how it was run: as §4
[13] = Cmax in diabetic Zucker fatty rat model measured during OGTT at 3 mg/kg, po administered 30 mins prior to glucose challenge; format: ADME, organism-based; set-up: dose 3 mg/kg, route oral; conditions: in vivo; how it was run: as §3
Rattus norvegicus [14] = assay: Antidiabetic activity in diabetic Zucker fatty rat model assessed as increase in insulin level measured during OGTT at 1 to 10 mg/kg, po administered 30 mins prior to glucose challenge; format: functional, organism-based; how it was run: as §5
Rattus norvegicus [15] = assay: Antidiabetic activity in diabetic Zucker fatty rat model assessed as reduction of blood glucose level at 3 mg/kg, po administered 30 mins prior to glucose challenge by oral glucose tolerance test relative to sitagliptin; format: functional
Homo sapiens = organism: Homo sapiens; assay: Inhibition of mitochondrial respiratory chain complex 1 (unknown origin) at 100 uM
How it was run: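 Compound tested at 100 μM. Read-out is percent inhibition of mitochondrial respiratory chain complex 1.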

[16] = AUC in F344 rat at 3 mg/kg, po; format: ADME, organism-based; set-up: dose 3 mg/kg, route oral; conditions: plasma
[17] = Cmax in F344 rat at 3 mg/kg, po; format: ADME, organism-based; set-up: dose 3 mg/kg, route oral; conditions: in vivo
How it was run: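 F344 rats, single oral dose of 3 mg/kg, plasma pharmacokinetic parameters determined.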

[18] = Half life in F344 rat at 2 mg/kg, iv; format: ADME, organism-based; set-up: dose 2 mg/kg, route intravenous; conditions: in vivo; how it was run: as §4
[19] = Oral bioavailability in F344 rat; format: ADME, organism-based; conditions: in vivo
How it was run: (§6)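 F344 rats; single dose given iv at 10 mg/kg or orally at 10 mg/kg (some compounds iv 2 mg/kg and po 3 mg/kg); plasma drug levels used to derive pharmacokinetic parameters.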

[20] = Half life in F344 rat at 10 mg/kg, iv; format: ADME, organism-based; set-up: dose 10 mg/kg, route intravenous; conditions: in vivo; how it was run: as §6
[21] = AUC in F344 rat at 10 mg/kg, po; format: ADME, organism-based; set-up: dose 10 mg/kg, route oral; conditions: plasma; how it was run: as §6
[22] = Oral bioavailability in F344 rat at 10 mg/kg; format: ADME, organism-based; conditions: in vivo; how it was run: as §6
[23] = Volume of distribution at steady state in F344 rat at 10 mg/kg, iv; format: ADME, organism-based; set-up: dose 10 mg/kg, route intravenous; conditions: in vivo, read-out: Vdss; how it was run: as §6
[24] = Cmax in F344 rat at 10 mg/kg, po; format: ADME, organism-based; set-up: dose 10 mg/kg, route oral; conditions: in vivo; how it was run: as §6
[25] = Clearance in F344 rat at 10 mg/kg, iv; format: ADME, organism-based; set-up: dose 10 mg/kg, route intravenous; conditions: in vivo; how it was run: as §6
Rattus norvegicus [26] = assay: Antidiabetic activity in diabetic Zucker fatty rat model assessed as reduction of blood glucose level at 10 mg/kg, po administered 30 mins prior to glucose challenge by oral glucose tolerance test; format: functional, organism-based; set-up: dose 10 mg/kg; how it was run: as §5

Free fatty acid receptor 1 (Rattus norvegicus, UniProt Q8K3T4), sequence (Q8K3T4 whole entry): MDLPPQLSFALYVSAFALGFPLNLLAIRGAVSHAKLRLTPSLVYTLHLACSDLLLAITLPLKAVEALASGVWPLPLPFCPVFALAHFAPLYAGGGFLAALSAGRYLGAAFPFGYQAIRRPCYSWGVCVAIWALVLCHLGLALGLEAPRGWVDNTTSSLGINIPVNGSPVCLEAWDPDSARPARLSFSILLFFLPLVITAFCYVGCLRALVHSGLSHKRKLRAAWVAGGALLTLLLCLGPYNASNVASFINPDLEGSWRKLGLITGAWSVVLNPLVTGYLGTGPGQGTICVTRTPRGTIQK
Free fatty acid receptor 1 (Homo sapiens, UniProt O14842), sequence (O14842 whole entry): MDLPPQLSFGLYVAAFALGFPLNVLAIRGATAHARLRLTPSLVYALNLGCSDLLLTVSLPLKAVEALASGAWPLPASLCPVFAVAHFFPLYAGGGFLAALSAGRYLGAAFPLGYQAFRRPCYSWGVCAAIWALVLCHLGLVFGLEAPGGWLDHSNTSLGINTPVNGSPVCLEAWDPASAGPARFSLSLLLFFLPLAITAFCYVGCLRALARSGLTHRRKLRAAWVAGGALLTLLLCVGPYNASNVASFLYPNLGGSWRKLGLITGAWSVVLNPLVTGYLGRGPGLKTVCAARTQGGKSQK

| SMILES | EC50 [1] [nM] | EC50 [2] [nM] | logD [5] | further results |
| --- | --- | --- | --- | --- |
| Cc1cc(OCc2cccc(-c3c(C)cccc3C)c2)ncc1CCC(=O)O | 130 | 9.3 |  |  |
| Cc1cccc(C)c1-c1cccc(COc2ccc(CCC(=O)O)nn2)c1 | 310 | 420 |  |  |
| CCOC(CC(=O)O)c1ccc(OCc2ccccc2C)cc1 (configuration not stated) | 79 | 20 | 1.2 | AUC at 0.5 h [3]: 4800 ng·h/mL; Cmax [4]: 4100 ng/mL; clearance [6]: 6.17 mL/min/kg; Activity (Rattus norvegicus [7]): Dose-dependent effect; AUC at 0.5 h [8]: 78000 ng·h/mL; Cmax [9]: 51000 ng/mL; bioavailability [10]: 64%; Activity (MIN6): Dose-dependent effect; AUC at 0.5 h [11]: 19000 ng·h/mL; Vd [12]: 0.16 L/kg; Cmax [13]: 14000 ng/mL; Activity (Rattus norvegicus [14]): Active; fold change (FC) (Rattus norvegicus [15]): 3; inhibition (Homo sapiens): 6%; AUC [16]: 5300 ng·h/mL; Cmax [17]: 3300 ng/mL; half-life [18]: 22.2 min |
| Cc1cccc(C)c1-c1cccc(COc2ccc(CCC(=O)O)nc2)c1 | 210 | 71 | 2.4 |  |
| COC(Cc1ccc(OCc2cccc(-c3c(C)cccc3C)c2)nc1)C(=O)O (configuration not stated) | > 10000 | 120 |  |  |
| Cc1cccc(C)c1-c1cccc(COc2ncc(CCC(=O)O)s2)c1 | 540 | 65 |  |  |
| Cc1cccc(C)c1-c1cccc(COc2ncc(CCC(=O)O)cn2)c1 | 1400 | 130 | 2 |  |
| CCOC(CC(=O)O)c1ccc(OCc2cccc(C)c2)cc1 (configuration not stated) | 78 | 35 |  |  |
| Cc1cc(CCC(=O)O)cnc1OCc1cccc(-c2c(C)cccc2C)c1 | 9100 | 2500 |  |  |
| Cc1cccc(C)c1-c1cccc(COc2cc3c(cn2)C(CC(=O)O)OC3)c1 (configuration not stated) | 190 | 49 |  |  |
| CCOC(CC(=O)O)c1ccc(OCc2ccc(C)cc2)cc1 (configuration not stated) | 290 | 370 |  |  |
| Cc1cccc(C)c1-c1cccc(COc2ccc(CCC(=O)O)cc2)c1 | 18 | 6.7 | > 3.3 | bioavailability [19]: 0.9%; inhibition (Homo sapiens): 58% |
| Cc1cccc(C)c1-c1cccc(COc2ccc(CCC(=O)O)s2)c1 | 840 | 52 | > 2.4 |  |
| Cc1cccc(C)c1-c1cccc(COc2ccc(CCC(=O)O)cn2)c1 | 38 | 3.5 | 3 | half-life [20]: 14.4 min; AUC [21]: 2000 ng·h/mL; bioavailability [22]: 24%; Vd [23]: 0.22 L/kg; Cmax [24]: 3500 ng/mL; clearance [25]: 20 mL/min/kg |
| CCOC(CC(=O)O)c1ccc(OCc2ccccc2)nc1 (configuration not stated) | 760 | 230 | 0.7 | inhibition (Homo sapiens): 1% |
| N[C@@H](CC(=O)N1CCn2c(nnc2C(F)(F)F)C1)Cc1cc(F)c(F)cc1F |  |  |  | Activity (Rattus norvegicus [26]): Active |
| Cc1cccc(C)c1-c1cccc(COc2cnc(CCC(=O)O)cn2)c1 | 16 | 3.8 | 2.5 |  |
| Cc1cccc(C)c1-c1cccc(COc2ccc(C(F)CC(=O)O)cn2)c1 (configuration not stated) | 96 | 18 |  | inhibition (Homo sapiens): 91% |
| O=C(O)CCc1ccc(NCc2cccc(Oc3ccccc3)c2)cc1 [GW9508] | 99 | 13 |  |  |
| CCOC(CC(=O)O)c1ccc(OCc2cccc(-c3c(C)cccc3C)c2)nc1 (configuration not stated) | 130 | 14 | 2.8 | inhibition (Homo sapiens): 66% |
| Cc1cccc(C)c1-c1cccc(COc2ccc(CCC(=O)O)c(C)n2)c1 | 1100 | 81 |  |  |
| Cc1cccc(C)c1-c1cccc(COc2ccc(CC(C)C(=O)O)cn2)c1 (configuration not stated) | 2100 | 65 |  |  |
| Cc1cccc(C)c1-c1cccc(COc2ccc(C(C)CC(=O)O)cn2)c1 (configuration not stated) | 320 | 10 | 3.3 | inhibition (Homo sapiens): 39% |
| Cc1cccc(C)c1-c1cccc(COc2ccc(CC(F)C(=O)O)cn2)c1 (configuration not stated) | 250 | 8.6 |  | inhibition (Homo sapiens): 58% |
